How the values were obtained:
Mus musculus = species: Mus musculus; test: Antinociceptive activity in mouse by using phenylbenzoquinone writing assay.; assay type: functional
In short: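 Mice given test compound at an initial screening dose of 30 mg/kg. ED50 determined only for compounds producing a response in seven of ten animals, with 95% confidence limits (p < 0.05).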

[1] = target: Prostaglandin E2 receptor EP1 (Cavia porcellus); test: PGE-2 (EP1 subtype) antagonistic activity as PGE2-stimulated guinea pig ileum muscle strip assay; settings: read-out: pA2 (converted)

Row | Kb [1] [nM] | SMILES | ED50 (Mus musculus) [mg/kg]
1 | 2510 | CCS(=O)(=O)CCC(=O)CNC(=O)N1Cc2ccccc2Oc2ccc(Cl)cc21 | 
2 | 2000 | O=C(CCc1ccncc1)NCC(=O)N1Cc2ccccc2Oc2ccc(Cl)cc21 | 
3 | 63.1 | O=C(CCSCc1ccco1)CNC(=O)N1Cc2ccccc2Oc2ccc(Cl)cc21 | 
4 | 39.8 | O=C(CCSCc1ccco1)NCC(=O)N1Cc2ccccc2Oc2ccc(Cl)cc21 | 

Second part, the compound before the results:

Row | SMILES | Kb [1] [nM] | ED50 (Mus musculus) [mg/kg]
5 | O=C(CCc1ccncc1)NNC(=O)N1Cc2ccccc2Oc2ccc(Cl)cc21 | 316 | 6.8
6 | CCS(=O)(=O)CCC(=O)NNC(=O)N1Cc2ccccc2Oc2ccc(Cl)cc21 | 1580 | 7.4
7 | O=C(NNC(=O)C(F)(F)C(O)c1ccccn1)N1Cc2ccccc2Oc2ccc(Cl)cc21 (stereo not drawn) | 31.6 | 9.1
8 | CCS(=O)(=O)CCC(=O)NCC(=O)N1Cc2ccccc2Oc2ccc(Cl)cc21 | 2000 | 
9 | O=C(CNC(=O)C(F)(F)C(O)c1ccccn1)N1Cc2ccccc2Oc2ccc(Cl)cc21 (stereo not drawn) |  | 8.1
10 | O=C(CCSCc1ccco1)NNC(=O)N1Cc2ccccc2Oc2ccc(Cl)cc21 |  | 0.9

Source: ChEMBL document CHEMBL1129733, “Aminoacetyl moiety as a potential surrogate for diacylhydrazine group of SC-51089, a potent PGE2 antagonist, and its analogs” (J Med Chem, 1996)
